Experimental data published in the EternaBench riboswitch data.

System: MS2 coat protein
Assay: apparent Kd, MS2 coat protein; higher = weaker binding; RNA-MaP array; FMN 200 µM where present
Procedure, shortened: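 Two titrations, one without ligand and one with constant ligand, were run with SNAP-549-labelled MS2 coat protein from 0.7 or 1.5 nM, doubling to 3 µM. The targets were designs transcribed by stalled E. coli RNA polymerase on Illumina sequencing-chip clusters, in 100 mM Tris-HCl pH 7.5, 80 mM KCl, 4 mM MgCl2, BSA, DTT, yeast tRNA and Tween-20. The apparent Kd is the median of filtered per-cluster binding-curve fits, with green signal normalised to red-channel RNA signal and control-cluster median Fmax.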

[1] = designed as: OFF switch for flavin mononucleotide, no ligand
[2] = ligand present: flavin mononucleotide, designed as: OFF switch for flavin mononucleotide
[3] = designed as: ON switch for flavin mononucleotide, no ligand
[4] = ligand present: flavin mononucleotide, designed as: ON switch for flavin mononucleotide

## GUGCGGUAGGAGAAGGACGGAGGCUUCAUUACAUACAUGAGGAUCACCCAUGUAGGAUAUCCUACCUCACGCGGCCUCCUUCUG
[1]
  apparent Kd: 6.52 nM
[2]
  apparent Kd: 7.65 nM

## GUGCGGUCAGGAUAUGCAUGGCGGGACUUGCGUCGUGGCGUGGAGAAGGGACAUGAGGAUCACCCAUGUGGAGC
[1]
  apparent Kd: 51.4 nM
[2]
  apparent Kd: 54.2 nM

## GUGCGGUGAGGAUAUACGUAGGUACAGAUCUGUGUGUUCCUACAUGAGGAUCACCCAUGUAGAAGGCAUGGCAC
[1]
  apparent Kd: 49.6 nM
[2]
  apparent Kd: 136 nM

## GUGCGUGGCUAGGAUAUUGUGGAGUUUAGUCAGCGAGAAGGAGCCACAUGAGGAUCACCCAUGUGGUGUUGCUC
[1]
  apparent Kd: 40.5 nM
[2]
  apparent Kd: 101 nM

## GUGCUACAGCGGCGCACGAGACAUGAGGAUCACCCAUGUGACAGAAGGGACUUGUUAAAGGUAGGUCAGGAUAUGUCUUAAAAG
[3]
  apparent Kd: 291 nM
[4]
  apparent Kd: 81.4 nM

## GUGGCACAUGAGGAUCACCCAUGUCAGGAUAUCGCGUGUUUUUUUUCGGCCGCGCGCGCGAGAAGGGACGUCUU
[1]
  apparent Kd: 27.1 nM
[2]
  apparent Kd: 29.8 nM

## GUGGUCAGACAUGAGGAUCACCCAUGUGGAAUAAAUAACAGACAGGAUAUCCAAUAUAGGAUAUAGGAGAAGGGUCGAUUGGUG
[3]
  apparent Kd: 73.1 nM
[4]
  apparent Kd: 74.2 nM

## GUGGUCAGACAUGAGGAUCACCCAUGUGGAAUAAAUAAGGGUUAGGAUAUGCAAUAUAGGAUAUAGCAGAAGGGAUGGUUGGUG
[3]
  apparent Kd: 128 nM
[4]
  apparent Kd: 173 nM

## GUGGUGCAUAUACGUGGAGGUACAUGAGGAUCACCCAUGUAAGAGGAUAUGCGGAUACUAGCUCAGCAGAAGGCUUACAAAUGA
[1]
  apparent Kd: 13.1 nM
[2]
  apparent Kd: 51.5 nM

## GUGUACAGAGGAUAUACAUAAGCUAGGAAACUAGCAACCUCACAUGAGGAUCACCCAUGUAGAAGGCUGUACAC
[1]
  apparent Kd: 189 nM
[2]
  apparent Kd: 59.6 nM

## GUGUACAGAGGAUAUACUGGAGCUAGGAAACUAGCAACCUCACAUGAGGAUCACCCAUGUAGAAGGCUGUACAC
[1]
  apparent Kd: 402 nM
[2]
  apparent Kd: 25.8 nM

## GUGUACAGAGGAUAUAUAUGAGCUAGGAAACUAGCAACCUCACAUGAGGAUCACCCAUGUAGAAGGCUGUACAC
[1]
  apparent Kd: 103 nM
[2]
  apparent Kd: 346 nM

## GUGUACAGAGGAUAUGCUUGAAUCUAGCGAAGCUAGGUUCGACAUGAGGAUCACCCAUGUAGAAGGCUGUACAC
[1]
  apparent Kd: 13.6 nM
[2]
  apparent Kd: 12.7 nM

## GUGUACGGAGGAUAUAUAUGGGCAGCAUACGCUGCAGCUUCACAUGAGGAUCACCCAUGUAGAAGGCUGUGCAC
[1]
  apparent Kd: 22.4 nM
[2]
  apparent Kd: 129 nM

## GUGUAGAUAGGAUAUACGAGAGUCUAGCGAAGCUAGAUUCUACAUGAGGAUCACCCAUGUAGAAGGGUCUACAC
[1]
  apparent Kd: 16.5 nM
[2]
  apparent Kd: 19.2 nM

## GUGUAGUCAGGAUAUACAUAGGAAGAGAAGAGAAGAGAAGUACAUGAGGAUCACCCAUGUAGAAGGGACAGUGU
[1]
  apparent Kd: 24.3 nM
[2]
  apparent Kd: 25.1 nM

## GUUAAACAUGAGGAUCACCCAUGUAAGGAUAUGCUGCGGUAGAGAUGAAGUGAAUGCAGCAGAAGGUACAAUUG
[1]
  apparent Kd: 124 nM
[2]
  apparent Kd: 109 nM

## GUUAAGUGAGGAUAUGGUGAGUAGUGCCAGAGCGCUGCUCACCAGAAGGCACAUGAGGAUCACCCAUGUAUAGC
[1]
  apparent Kd: 15.7 nM
[2]
  apparent Kd: 31.5 nM

## GUUACAUGAGGAUCACCCAUGUAUGUGUGGGAGUAAGUGUCUUAGGAUAUCUAUUAUUUAAUGUAAGAGAAGGAAGAUUGUUGU
[3]
  apparent Kd: 113 nM
[4]
  apparent Kd: 124 nM

## GUUAUGCAGCAGGAUAUCCAUCCGCGGUAUGAUGGAGAAGGGCUGACAUGAGGAUCACCCAUGUGCGUCCUAGG
[1]
  apparent Kd: 40.3 nM
[2]
  apparent Kd: 97.1 nM

## GUUAUGUCAGGAUAUGCUUAUGGUGGGUGCUCAGACAUGAUGCAGAAGGGACAUGAGGAUCACCCAUGUACUGU
[1]
  apparent Kd: 593 nM
[2]
  apparent Kd: 435 nM

## GUUGCGUUUGUGAGGAUAUGCUGGUCCUUGGUUCGGCAGAAGGCACAUGAGGAUCACCCAUGUGGUGUUGUUCC
[1]
  apparent Kd: 126 nM
[2]
  apparent Kd: 94.7 nM

## GUUGCUAUCGGAGGAUAUUCAUACCGGAAACGGACAUGAGGAUCACCCAUGUGGCGAAAGCCAUGGGAGAAGGCCGAUAGCAAC
[3]
  apparent Kd: 1350 nM
[4]
  apparent Kd: 138 nM

## GUUUUGAUAGGAUAUACAUGAGGAUCACCCAUGUCCCACCCGUUACCUAUGACCAUAUGUAGAAGGAUCGUUUG
[1]
  apparent Kd: 98.1 nM
[2]
  apparent Kd: 83.9 nM

## GUUUUGGUAGGAUAUACAUGAGGAUCACCCAUGUCCCACCCGUUACCUAUGACCAUAUGUAGAAGGACCAUUUG
[1]
  apparent Kd: 22.2 nM
[2]
  apparent Kd: 28.2 nM

## GUUUUUUUUCAUGUACAUGAGGAACAUGAGGAUCACCCAUGUAGAAGGAAUUUUUUUAAGUUUAGUUAGGAUAUACAUAUAUUG
[1]
  apparent Kd: 54.2 nM
[2]
  apparent Kd: 33.9 nM

## UAAAAGUCAGGAUAUGCGAAGGCGUCUGAUAGACGAGGCUAGCAGAAGGGACAUGAGGAUCACCCAUGUGAAAU
[1]
  apparent Kd: 51.8 nM
[2]
  apparent Kd: 138 nM

## UAAAGCGUAGAUAAUUAUGUUACAUGAGGAUCACCCAUGUCAUAGGAUAUGCAGUGGAAUACACUGCAGAAGGAUGAAUCGCAG
[1]
  apparent Kd: 24.9 nM
[2]
  apparent Kd: 33.3 nM

## UAAAUAUUAAAAGGAUAUUCAUACCGGAAACGGACAUGAGGAUCACCCAUGUGGCGAAAGCCUUGGGAGAAGGUAUUAUAAAAU
[3]
  apparent Kd: 333 nM
[4]
  apparent Kd: 248 nM

## UAAAUGUGAGGAUAUCAGGUGUGCUAGCAUACUGGUACAUCUGAGAAGGCACAUGAGGAUCACCCAUGUUCCUU
[1]
  apparent Kd: 16.8 nM
[2]
  apparent Kd: 52.4 nM

## UAAAUGUGAGGAUAUCAGGUGUGCUAGCGUACUGGUACAUCUGAGAAGGCACAUGAGGAUCACCCAUGUUCCUU
[1]
  apparent Kd: 16.8 nM
[2]
  apparent Kd: 61.3 nM

## UAAAUGUGAGGAUAUUCGUAGUACUCGGAGACGAGUAUUACGGAGAAGGCACAUGAGGAUCACCCAUGUUCCUU
[1]
  apparent Kd: 21.3 nM
[2]
  apparent Kd: 188 nM

## UAAAUUAACAAGAAGGCUAACAUGAGGAUCACCCAUGUUGUACAUGGAUAUAGAGGAUAUUGCUAAUUAUUAUUUAUCAUAAUU
[1]
  apparent Kd: 23.6 nM
[2]
  apparent Kd: 18.3 nM

## UAAAUUAACAAGAAGGCUAACAUGAGGAUCACCCAUGUUGUACAUGGAUAUAGAGGAUAUUGCUAUUAAUUAUUUAUCAUAAUU
[1]
  apparent Kd: 21.2 nM
[2]
  apparent Kd: 18.9 nM

## UAACAAAUUGUCAGGAUAUCAUUCCCGGCCCAGAGUGAGAAGGGACAUGAGGAUCACCCAUGUAUGAUUCUCAC
[1]
  apparent Kd: 16.1 nM
[2]
  apparent Kd: 15.3 nM

## UAACCAGUCCAGAAGGUGACGUCUGAAACUAGUCAAGGAUAUGGGUUGGUCCACGGUCGGCUACAUGAGGAUCACCCAUGUACC
[3]
  apparent Kd: 32.8 nM
[4]
  apparent Kd: 8.33 nM

## UAAUAAUUAUGAGGAUAUAUACAACAUGAGGAUCACCCAUGUACCCAUGUAGUAGAAGGCAUAUUUUUAUUUAAUAAUAUAACU
[3]
  apparent Kd: 60.4 nM
[4]
  apparent Kd: 27.6 nM

## UAAUAAUUAUGAGGAUAUAUACAACAUGAGGAUCACCCAUGUACCCAUGUAGUAGAAGGCAUAUUUUUAUUUAAUAAUAUAAUU
[3]
  apparent Kd: 79.4 nM
[4]
  apparent Kd: 33.9 nM

## UAAUAUAUACAAGGAUAUCAAUUAUAUACACAUCCUACAUGAGGAUCACCCAUGUUUUAUUUUUUUGAGAAGGUGUAUUGUCGG
[3]
  apparent Kd: 20.4 nM
[4]
  apparent Kd: 29.1 nM

## UAAUCUCAGAUAGGAUAUAUAGGAUGAUUUAAGACUGAACAUGAGGAUCACCCAUGUGAUUAUCUGUAGAAGGAUCAAUUAGCC
[3]
  apparent Kd: 476 nM
[4]
  apparent Kd: 365 nM

## UACAGACAUGAGGAUCACCCAUGUAAGGAUAUCGGUACUGAUGGUAUAAUCUACUCAGCGAGAAGGUACAGUGU
[1]
  apparent Kd: 33.6 nM
[2]
  apparent Kd: 33.2 nM

## UACAGCGUAGAUAAUUAUGUUACAUGAGGAUCACCCAUGUCAUAGGAUAUGCAGUGGAAUACACUGCAGAAGGAUGCAUCGCUG
[1]
  apparent Kd: 14.7 nM
[2]
  apparent Kd: 18.5 nM

## UACAUCAAUGAAGGAUAUCUAUAUCCAACAUGAGGAUCACCCAUGUUGAGGAUCACCCAUGUAAAGGAGAAGGUUAACAUAACU
[3]
  apparent Kd: 39.4 nM
[4]
  apparent Kd: 34 nM

## UACAUCAAUGAAGGAUAUCUAUAUCCAACAUGAGGAUCACCCAUGUUGAGGAUCACCCAUGUAAAGGAGAAGGUUAAUAUAACU
[3]
  apparent Kd: 37.7 nM
[4]
  apparent Kd: 29.7 nM

## UACAUCUCGUAAGGAUAUACACGAGAUUCAAGUGUAGAAGGUACUAACAUGAGGAUCACCCAUGUAUACAUGGAUAAUAGAUAU
[3]
  apparent Kd: 91.6 nM
[4]
  apparent Kd: 59.7 nM

## UACAUGAGGAUCACCCAUGUUAACAUGGAGUUGUUAUAUCUGAGAAGGGUAAUAUUACAUUAAGUACAGGAUAUCAAUGAUGUU
[1]
  apparent Kd: 45.2 nM
[2]
  apparent Kd: 18.4 nM

## UACAUGAGGAUCACCCAUGUUUUGUCGUGUAUGGUAUUUAUCUAGGAUAUCAAUAUAUUUAUUUAUGAGAAGGAGAAUAUUAAU
[1]
  apparent Kd: 38 nM
[2]
  apparent Kd: 33.6 nM

## UACAUGAGGAUCACCCAUGUUUUGUCGUGUAUGGUAUUUAUCUAGGAUAUCAAUUUACUUAUUUAUGAGAAGGAGAAUAUUAAU
[1]
  apparent Kd: 32.4 nM
[2]
  apparent Kd: 31.3 nM

## UACAUGAGGAUCACCCAUGUUUUGUCGUGUAUGGUAUUUAUCUAGGAUAUCAAUUUAGUUAAUUAUGAGAAGGAGAAUAUUAAU
[1]
  apparent Kd: 39.1 nM
[2]
  apparent Kd: 39 nM

## UACAUUUAACAGAAGGCGUUUAUAUAUAACUUACGAGGAUAUGUAUAACAUGAGGAUCACCCAUGUAACAUGGAGAGAAUAUCU
[3]
  apparent Kd: 43.1 nM
[4]
  apparent Kd: 26.6 nM

## UACCGCGACAACACGGUAUCACAUGAGGAUCACCCAUGUUCACAGGAUAUGCGAUAGCCAACGAAGCAGAAGGGUGAUUACUUA
[3]
  apparent Kd: 37.3 nM
[4]
  apparent Kd: 263 nM

## UACGUACAGAAGAACGCCGGGUCCAGAAGGGACAUGAGGAUCACCCAUGUACCGUUGAUUGCUUGUCAGGAUAUGGACCCGGCC
[1]
  apparent Kd: 6.32 nM
[2]
  apparent Kd: 21.8 nM

## UACUUCCGAGGAUAUACAUGAGGAUCACCCAUGUGCUUCAGCAUCGAAAGAUGCAUGGGUAGAAGGCGGUAGUU
[1]
  apparent Kd: 44.6 nM
[2]
  apparent Kd: 50.4 nM

## UAGAAGUCAGGAUAUGCUGCUCGUCACUUGCGUGAUGAGUAGCAGAAGGGACAUGAGGAUCACCCAUGUAAAGC
[1]
  apparent Kd: 48.8 nM
[2]
  apparent Kd: 54.3 nM

## UAGAUGGGAGGAUAUACGUAUAUGCAGGUUCGUGUGGUGCUACAUGAGGAUCACCCAUGUAGAAGGCCCGUCUU
[2]
  apparent Kd: 38.6 nM

## UAGCAGUAGGGAGGAUAUGCGAAAGGAAGGCCCGCAGAAGGCCUUACAUGAGGAUCACCCAUGUAGGAUGCCUGGGUGGUGCCC
[1]
  apparent Kd: 13.8 nM
[2]
  apparent Kd: 20.3 nM
